Several values for one entry are separate records, joined by “and”; a condition that tells them apart may be missing. Identical values can stand only once.
Key:
[1] = ABTS method; settings: for IC50: read-out: ABTS scavenging IC50
[2] = biological target: Bacillus Pasteurii urease (Sporosarcina pasteurii, UniProt P41020); experiment: Urease inhibition assay; format: biochemical; settings: Enzyme (SEM ±) B.P Urease, IC50, mean ± SEM, 3 experiments
[3] = biological target: jack bean urease (Canavalia ensiformis, UniProt P07374); experiment: Urease inhibition assay; format: biochemical; settings: for IC50: Enzyme (SEM ±) J.B Urease, IC50, mean ± SEM, 3 experiments
Chain of jack bean urease (P07374 whole entry, looked up): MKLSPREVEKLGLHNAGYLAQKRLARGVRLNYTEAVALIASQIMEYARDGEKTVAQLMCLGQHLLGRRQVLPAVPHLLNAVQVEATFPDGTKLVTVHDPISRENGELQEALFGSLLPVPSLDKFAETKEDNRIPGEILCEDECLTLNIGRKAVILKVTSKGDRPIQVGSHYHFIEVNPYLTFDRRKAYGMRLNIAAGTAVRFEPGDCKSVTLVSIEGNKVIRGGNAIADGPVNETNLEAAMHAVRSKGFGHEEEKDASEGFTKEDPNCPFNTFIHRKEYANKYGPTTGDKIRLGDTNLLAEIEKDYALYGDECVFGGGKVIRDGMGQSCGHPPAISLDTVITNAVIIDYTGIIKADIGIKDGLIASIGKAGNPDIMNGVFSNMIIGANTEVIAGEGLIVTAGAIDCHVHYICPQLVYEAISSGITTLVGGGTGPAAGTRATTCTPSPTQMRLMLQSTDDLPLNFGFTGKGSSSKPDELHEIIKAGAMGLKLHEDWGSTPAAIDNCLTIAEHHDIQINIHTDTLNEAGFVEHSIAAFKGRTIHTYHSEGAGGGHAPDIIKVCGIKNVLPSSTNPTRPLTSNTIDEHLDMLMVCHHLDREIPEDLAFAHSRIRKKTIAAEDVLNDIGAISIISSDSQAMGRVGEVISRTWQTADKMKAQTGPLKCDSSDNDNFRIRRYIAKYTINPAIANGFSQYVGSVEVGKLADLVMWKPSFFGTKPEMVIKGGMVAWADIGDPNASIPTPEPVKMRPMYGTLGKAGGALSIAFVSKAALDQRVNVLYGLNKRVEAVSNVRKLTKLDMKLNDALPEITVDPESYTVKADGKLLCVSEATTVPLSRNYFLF

[4] = biological target: α-Glucosidase (Saccharomyces cerevisiae, UniProt P53341); experiment: α-Glucosidase inhibition assay; format: biochemical
Chain of α-Glucosidase (P53341 whole entry): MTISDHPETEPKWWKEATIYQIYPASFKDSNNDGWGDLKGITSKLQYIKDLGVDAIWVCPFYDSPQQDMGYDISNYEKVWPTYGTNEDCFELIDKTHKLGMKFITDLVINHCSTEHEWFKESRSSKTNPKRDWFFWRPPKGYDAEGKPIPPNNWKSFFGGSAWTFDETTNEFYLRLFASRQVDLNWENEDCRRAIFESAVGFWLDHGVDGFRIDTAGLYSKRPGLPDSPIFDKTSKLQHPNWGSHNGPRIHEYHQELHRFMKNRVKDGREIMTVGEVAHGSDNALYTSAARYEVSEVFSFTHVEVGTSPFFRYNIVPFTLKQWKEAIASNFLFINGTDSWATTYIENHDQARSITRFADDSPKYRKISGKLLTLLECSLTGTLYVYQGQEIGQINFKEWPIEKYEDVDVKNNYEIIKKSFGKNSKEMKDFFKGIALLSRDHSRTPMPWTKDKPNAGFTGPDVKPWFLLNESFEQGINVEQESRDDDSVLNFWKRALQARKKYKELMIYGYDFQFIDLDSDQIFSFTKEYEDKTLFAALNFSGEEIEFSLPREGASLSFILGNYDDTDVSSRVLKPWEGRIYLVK
In short: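 Test compound (200–800 μg/mL) pre-incubated 5 min at 37 °C with 2 % w/v starch (sucrose) solution in 0.2 M Tris buffer, pH 8.0. 5 mM p-nitrophenyl-α-D-glucopyranoside added intermittently, then α-glucosidase (1 U/mL), 40 min at 35 °C. Stopped with […]; absorbance read at 405 nm. % inhibition = (control − sample)/control × 100; samples above 50 % taken to IC50.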

[5] = Superoxide anion scavenging assay; settings: for IC50: read-out: superoxide anion scavenging IC50
[6] = DPPH free radical scavenging activity; settings: for IC50: read-out: DPPH scavenging IC50

Chain of Bacillus Pasteurii urease (P41020 whole entry): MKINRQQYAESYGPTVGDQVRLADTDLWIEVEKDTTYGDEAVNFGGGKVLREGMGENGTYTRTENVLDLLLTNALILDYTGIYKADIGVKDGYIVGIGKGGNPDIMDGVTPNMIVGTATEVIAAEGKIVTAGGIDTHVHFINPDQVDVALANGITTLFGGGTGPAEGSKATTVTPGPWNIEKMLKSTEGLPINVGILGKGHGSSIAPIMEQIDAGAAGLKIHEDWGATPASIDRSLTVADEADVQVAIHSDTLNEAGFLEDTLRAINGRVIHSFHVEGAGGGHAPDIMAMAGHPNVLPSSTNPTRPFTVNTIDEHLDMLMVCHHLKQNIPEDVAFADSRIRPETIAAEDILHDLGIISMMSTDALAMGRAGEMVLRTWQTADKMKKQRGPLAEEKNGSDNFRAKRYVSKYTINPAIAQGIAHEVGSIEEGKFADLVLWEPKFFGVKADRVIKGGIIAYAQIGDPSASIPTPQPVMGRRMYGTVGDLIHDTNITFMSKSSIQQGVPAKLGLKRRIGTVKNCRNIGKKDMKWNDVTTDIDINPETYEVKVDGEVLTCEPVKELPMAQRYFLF
Chain of Bacillus Pasteurii urease (P41021 whole entry partner): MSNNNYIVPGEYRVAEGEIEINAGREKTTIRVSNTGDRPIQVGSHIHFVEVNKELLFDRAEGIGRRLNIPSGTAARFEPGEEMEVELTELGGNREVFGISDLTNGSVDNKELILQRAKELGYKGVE
Chain of Bacillus Pasteurii urease (P41022 whole entry partner): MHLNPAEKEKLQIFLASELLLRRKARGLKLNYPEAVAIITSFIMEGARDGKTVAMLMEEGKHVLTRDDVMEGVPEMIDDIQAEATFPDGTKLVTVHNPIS

SMILES	ABTS % Scavenging ([1]; 10 μM) [%]	ABTS % Scavenging ([1]; 20 μM) [%]	ABTS % Scavenging ([1]; 30 μM) [%]	ABTS % Scavenging ([1]; 40 μM) [%]	ABTS % Scavenging ([1]; 50 μM) [%]	IC50 [1]	IC50 [2] [µM]	Types of inhibition (urease) [3]	IC50 [3] [µM]	Type of Inhibition (α-glucosidase and α-amylase) [4]	superoxide anion % scavenging ([5]; 25 μM) [%]	superoxide anion % scavenging ([5]; 50 μM) [%]	superoxide anion % scavenging ([5]; 75 μM) [%]	superoxide anion % scavenging ([5]; 100 μM) [%]	IC50 [5]	DPPH % Scavenging ([6]; 25 μM) [%]	DPPH % Scavenging ([6]; 50 μM) [%]	DPPH % Scavenging ([6]; 75 μM) [%]	DPPH % Scavenging ([6]; 100 μM) [%]	IC50 [6]	also measured
Cc1ccc(S(=O)(=O)N(Cc2ccccc2)c2nccs2)cc1 [Compound 19, N-Benzyl-4-methyl-N-(thiazol-2-yl)benzenesulfonamide]	18.01 ± 0.09	37.05 ± 0.04	41.09 ± 0.01	69.02 ± 0.03	89.03 ± 0.91	37.01 ± 0.04 µM	29.05 ± 0.01	Competitive	26.15 ± 0.02	Competitive	32 ± 0.07	59 ± 0.25	80 ± 0.11	88 ± 0.01	42 ± 0.15 µM	39.1 ± 0.2	65.8 ± 0.03	89.6 ± 0.11	95.1 ± 0.41	40.01 ± 0.01 µM	
C=CCN(c1nccs1)S(=O)(=O)c1ccc(OC)cc1 [Compound 27, N-allyl-4-methoxy-N-(thiazol-2-yl)benzenesulfonamide]	10.02 ± 0.05	19.08 ± 0.03	43.02 ± 0.09	70.02 ± 0.11	93.09 ± 0.02	40.05 ± 0.08 µM	26.37 ± 0.22	Competitive	24.1 ± 0.34	Non-competitive	25 ± 0.17	71 ± 0.25	86 ± 0.03	93 ± 0.52	45 ± 0.19 µM	33.2 ± 0.01	59.6 ± 0.2	75.4 ± 0.2	91.8 ± 0.03	~39.2 µM and 39.2 µM	
CN(c1nccs1)S(=O)(=O)c1ccc(Cl)cc1 [Compound 37, 4-Chloro-N-methyl-N-(thiazol-2-yl)benzenesulfonamide]	30.22 ± 0.22	41.25 ± 0.11	48.01 ± 0.12	65.5 ± 0.07	99.03 ± 0.15	34.11 ± 0.16 µM	25.4 ± 0.31	Competitive	21.02 ± 0.21	Non-competitive	37 ± 0.21	43 ± 0.6	67 ± 0.03	99 ± 0.15	54 ± 0.15 µM	19 ± 0.17	42.4 ± 0.8	66.8 ± 0.15	99.1 ± 0.21	57.1 ± 0.11 µM	inhibition against both enzymes (α-glucosidase and α-amylase), in words [4]: weak inhibition
C=CCN(c1nccs1)S(=O)(=O)c1ccccc1 [Compound 29, N-allyl-N-(thiazol-2-yl)benzenesulfonamide]	19.2 ± 0.5	23.07 ± 0.13	45.01 ± 0.19	74.12 ± 0.17	89.19 ± 0.12	43.21 ± 0.15 µM	23.02 ± 0.15	Non-competitive	21.22 ± 0.17	Non-competitive	28 ± 0.07	73 ± 0.20	85 ± 0.13	96 ± 0.32	43 ± 0.17 µM	34.5 ± 0.21	49.1 ± 0.13	77.2 ± 0.7	93.5 ± 0.08	52.5 ± 0.11 µM	
C=CCN(c1nccs1)S(=O)(=O)c1ccc(F)cc1 [Compound 31, N-Allyl-4-fluoro-N-(thiazol-2-yl)benzenesulfonamide]	29.31 ± 0.2	37.15 ± 0.28	41.11 ± 0.39	47.12 ± 0.17	73.04 ± 0.12	46.13 ± 0.13 µM	51.39 ± 0.11	Non-competitive	46.02 ± 0.05	Non-competitive	25 ± 0.11	46 ± 0.05	79 ± 0.33	104 ± 0.22	60 ± 0.05 µM	34.02 ± 0.1	43.1 ± 0.13	73.2 ± 0.5	90.5 ± 0.11	66.3 ± 0.2 µM	
C=CCN(c1nccs1)S(=O)(=O)c1ccc(Cl)cc1 [Compound 30, N-Allyl-4-chloro-N-(thiazol-2-yl)benzenesulfonamide]	23.11 ± 0.02	40.3 ± 0.53	46.01 ± 0.19	59.5 ± 0.20	87.11 ± 0.15	37.6 ± 0.01 µM	32.3 ± 0.37	Non-competitive	28.1 ± 0.35	Non-competitive	29 ± 0.34	63 ± 0.01	79 ± 0.11	87 ± 0.21	43 ± 0.09 µM	38.5 ± 0.19	46.1 ± 0.11	77.2 ± 0.13	81.2 ± 0.15	52.3 ± 0.21 µM	
C=CCN(c1nccs1)S(=O)(=O)c1ccc(C)cc1 [Compound 26, N-Allyl-4-methyl-N-(thiazol-2-yl)benzenesulfonamide]	09.02 ± 0.03	24.03 ± 0.01	43.08 ± 0.09	75.07 ± 0.02	96.06 ± 0.21	~33 µM and 33 µM	38.2 ± 0.36	Non-competitive	30.11 ± 0.07	Competitive	27 ± 0.07	63 ± 0.01	73 ± 0.11	94 ± 0.51	~36 µM and 36 µM	43.2 ± 0.8	74.8 ± 0.3	88.5 ± 0.1	99.2 ± 0.2	~38.3 µM and 38.3 µM	
O=S(=O)(c1ccccc1)N(Cc1ccccc1)c1nccs1 [Compound 22, N-Benzyl-N-(thiazol-2-yl)benzenesulfonamide]	12.04 ± 0.01	27.2 ± 0.5	47.03 ± 0.06	66.11 ± 0.31	86.13 ± 0.12	40.01 ± 0.01 µM	18.7 ± 0.23	Competitive	15.31 ± 0.09	Non-competitive	35 ± 0.02	57 ± 0.15	80 ± 0.25	87 ± 0.15	40 ± 0.06 µM	31.4 ± 0.08	50.1 ± 0.11	66.1 ± 0.23	79.5 ± 0.05	57.2 ± 0.07 µM	
C=CCN(c1nccs1)S(=O)(=O)c1ccc(Br)cc1 [Compound 28, N-Allyl-4-bromo-N-(thiazol-2-yl)benzenesulfonamide]	10.01 ± 0.02	27.3 ± 0.05	48.08 ± 0.9	55.7 ± 0.22	99.06 ± 0.25	~35 µM and 35 µM	36.1 ± 0.43	Non-competitive	29.55 ± 0.12	Competitive	25 ± 0.02	66 ± 0.11	77 ± 0.18	99 ± 0.31	~39 µM and 39 µM	48.2 ± 0.09	70.7 ± 0.01	85.3 ± 0.3	91.2 ± 0.06	~48.4 µM and 48.4 µM	
Cc1ccc(S(=O)(=O)N(C)c2nccs2)cc1 [Compound 33, N,4-Dimethyl-N-(thiazol-2-yl)benzenesulfonamide]	29.02 ± 0.08	41.07 ± 0.03	49.08 ± 0.01	72.02 ± 0.07		~35.1 µM	25.09 ± 0.14	Non-competitive	22.1 ± 0.29	Competitive	20 ± 0.01	51 ± 0.03	60 ± 0.15	99 ± 0.18	38 ± 0.55 µM	30.2 ± 0.2	37.4 ± 0.1	65.6 ± 0.01	88.3 ± 0.2	~34.4 µM and 34.4 µM	inhibition against both enzymes (α-glucosidase and α-amylase), in words [4]: weak inhibition

Reference: paper PMC11327602 (Heliyon, 2024)
